bIAP act = bovine intestinal alkaline phosphatase activators, primary screen, biochemical, bovine IAP, CDP-star luminescence. purified bovine IAP, 30 min; hits give high values; fold of DMSO-control signal, blank-subtracted. activation factor at 20 µM. 0.17% of 200,000 active. AID 1016, 2008;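 active = activation factor of 2 or more at 20 µM, a signal rise over negative controls twice the positive control's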
bIAP inh = bovine intestinal alkaline phosphatase inhibitors, primary screen, selectivity assay for TNAP inhibitor project, biochemical, bovine IAP, CDP-star luminescence; alkaline phosphatase, intestinal [Bos taurus]; purified bovine IAP, 30 min; inhibition, % at 20 µM; 190,000 tested, under 10 active;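 active = over 50% inhibition of intestinal alkaline phosphatase at 20 µM in the single-dose screen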
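Assay system: bovine IAP enzyme; medium: DEA buffer 100 mM, pH 9.8, with MgCl2 1.0 mM, ZnCl2 0.02 mM; doses: 20 µM single dose; incubation: enzyme reaction for 30 min at room temperature; detection: CDP-star luminescence signal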
mIAP inh = inhibitors of mouse IAP, primary screen, biochemical, luminescence, uHTS; intestinal alkaline phosphatase [Mus musculus]; purified mouse IAP, CDP-Star luminescence, 30 min; inhibition, % at 10 µM; 0.2% of 330,000 active;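 active = inhibition of at least 40% at 10 µM in the primary screen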;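 also: plate controls were DMSO with enzyme for no effect and no enzyme wells for full effect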
mIAP activ = activators of mouse IAP, primary screen, biochemical, luminescence, uHTS | intestinal alkaline phosphatase [Mus musculus] | muIAP, CDP-Star luminescence, 30 min; hits give high values; 1 = vehicle-only enzyme signal, 0 = enzyme-free wells | activation factor at 10 µM | 0.24% of 330,000 active;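 active = activation factor of at least 2 at 20 µM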
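System: Mouse IAP enzyme | Also added: CDP-Star substrate | Dosing: Compounds dispensed in DMSO | Schedule: 30 min enzyme-substrate-compound incubation at room temperature | Technique: Chemiluminescence readout | Control set: DMSO-only wells and no-enzyme negative control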
hIAP inh = human IAP inhibitors, primary screen, biochemical, luminescence, uHTS. Intestinal-type alkaline phosphatase (Homo sapiens), P09923. purified IAP, CDP-Star luminescence, 30 min. inhibition, % at 10 µM. 0.12% of 330,000 active;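 active = inhibition reaching a set limit with compound at 10 µM in the primary screen, cut at about 35% in these data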;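 also: plate controls were DMSO wells with enzyme for no effect and no-enzyme buffer wells for full effect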
Target sequence (P09923 whole entry, looked up): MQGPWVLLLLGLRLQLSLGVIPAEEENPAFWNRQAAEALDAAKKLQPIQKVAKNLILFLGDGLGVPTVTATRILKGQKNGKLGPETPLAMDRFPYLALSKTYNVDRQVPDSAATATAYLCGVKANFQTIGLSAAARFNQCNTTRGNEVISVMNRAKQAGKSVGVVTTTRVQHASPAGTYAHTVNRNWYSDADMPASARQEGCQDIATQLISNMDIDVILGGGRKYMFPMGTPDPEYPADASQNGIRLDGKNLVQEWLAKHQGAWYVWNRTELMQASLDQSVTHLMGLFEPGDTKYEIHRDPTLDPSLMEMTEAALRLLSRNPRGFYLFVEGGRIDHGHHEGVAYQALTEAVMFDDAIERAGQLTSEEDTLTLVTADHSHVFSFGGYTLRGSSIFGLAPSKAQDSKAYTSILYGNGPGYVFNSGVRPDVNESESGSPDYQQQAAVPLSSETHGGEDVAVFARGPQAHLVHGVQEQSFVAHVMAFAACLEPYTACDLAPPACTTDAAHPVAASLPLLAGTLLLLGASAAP
hIAP act = human IAP activators, primary screen, biochemical, luminescence, uHTS; purified human IAP, CDP-Star luminescence, 30 min; hits give high values; 1 = vehicle-only enzyme, 0 = enzyme-free background; activation factor at 10 µM; 0.16% of 330,000 active; AID 2524, 2010;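 active = activation factor of the enzyme at least 2-fold when tested at 20 µM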
hIAP act conf = human IAP activators, confirmation, biochemical, luminescence, single concentration, uHTS hits; purified IAP, CDP-Star luminescence, 30 min; hits give low values; shares compounds with hIAP act; 10% of 880 active; activation (%Activity, negative = activation), % at 8.3 µM;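 active = at least twofold enzyme activation in any of six single-dose repeats, which the averaged readout prints as negative percent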
* hit, by the source's call; . = not tested or not shown. Hits are enriched below; roughly 0.77% of the tested compounds scored in any of these assays.

SMILES	bIAP act	bIAP inh	mIAP inh	mIAP activ	hIAP inh	hIAP act	hIAP act conf
O=c1c2c(O)cc(O)cc2oc2c(O)ccc(O[C@H]3O[C@@H](CO)[C@H](O)[C@@H](O)[C@@H]3O)c12	.	.	9.5	0.905	0.1	0.999	.
O=C(COC(=O)C1CC1)NCc1ccccc1	.	.	4.0	0.96	-4.3	1.04	.
Cc1ccc2nc(CCCc3nc4ccc(C)cc4[nH]3)[nH]c2c1	.	.	-24.5	1.25	-171.1	2.71*	-59.7
CC(C)CC(=O)NC(=S)NNC(=O)c1ccc(NC(=O)C2CCCCC2)cc1	1.4	-35.8	-7.7	1.08	-125.5	2.25*	62.1
CCCCCCc1nc(C(N)=O)c2[nH]c(=O)n(-c3ccc(OCC)cc3)c2n1	.	.	-3.1	1.03	-131.3	2.31*	1.7
CC(=O)c1cccc(OCc2cc(C(=O)NCc3nc(C)c(C)s3)no2)c1	.	.	6.3	0.937	7.9	0.921	.
CCCCNC(=O)N(O)C1N(/N=C/c2cccs2)C(=S)SC1(C)C (configuration not stated)	.	.	0.1	0.999	36.1*	0.639	-1.8
O=C(NC(=S)NNC(=O)c1ccc(Cl)cc1Cl)c1cccnc1	1	-2.9	27.2	0.728	-5.0	1.05	.
COc1ccc2[nH]c3c(NCc4ccco4)ncnc3c2c1	0.8	25.0	-48.1	1.48	-18.9	1.19	.
COc1ccc(C)cc1NC(=S)NNC(=O)c1ccccc1Cl	1.3	-32.4	13.6	0.864	-110.1	2.1*	2.3
COc1cccc(CN2CCC(n3nccc3NC(=O)CCCc3ccccc3)CC2)c1	.	.	-66.1	1.66	-228.4	3.28*	-17.4
CCn1c(CNC(=O)c2cccc(C)c2)nnc1SCC(=O)N1CCOCC1	.	.	-3.2	1.03	-1.3	1.01	.
O=c1c2c(-c3cccs3)csc2ncn1-c1ccc(Br)cc1	0.9	5.8	13.6	0.864	61.0*	0.39	-112.5*
CC(=O)N1CCOc2ccc(S(=O)(=O)N3C(C)CCCC3C)cc21 (configuration not stated)	.	.	8.8	0.912	12.3	0.877	.
CCN(CC)C(=O)COc1ccc(S(=O)(=O)N2CCOCC2)cc1	0.9	7.8	-6.8	1.07	-144.8	2.45*	-25.6
Cc1c(C(C)NC(=O)Nc2ccc(F)cc2F)cnn1C (configuration not stated)	1.1	-13.3	-5.0	1.05	-110.4	2.1*	-47.3
COc1ccc(S(=O)(=O)N2CCN(C(=O)c3ccco3)CC2)c(C)c1C	.	.	6.5	0.935	24.3	0.757	.
CCCCCc1c(C)nc(Nc2nc(C)c3cc(OC)ccc3n2)[nH]c1=O	1.6	-57.0	18.7	0.813	-110.7	2.11*	17.3
CCN(CC)S(=O)(=O)c1ccc(N2CCN(C)CC2)c(NC(=O)CSCC(=O)Nc2cccc(C)c2)c1	.	.	-0.2	1	-7.5	1.07	.
COc1ccc(CCN2C(=O)CSC2=Nc2ccc(C)cc2C)cc1OC	.	.	-9.0	1.09	-4.6	1.05	.
CC(Cc1cccs1)NC(=S)Nc1ccccc1 (configuration not stated)	1	4.8	-10.2	1.1	8.6	0.914	.
COc1ccc(OC)c(NC(=O)c2cc(-c3cc(C)cc(C)c3O)n[nH]2)c1	.	.	-1.6	1.02	-57.9	1.58	.
CCc1nc2c3cnn(-c4cc(Cl)ccc4C)c3ncn2n1	1	-4.2	11.8	0.882	72.6*	0.274	-31.0
CCn1c2ccccc2c2cc(NC(=O)c3coc(=O)c(Br)c3)ccc21	.	.	15.3	0.847	41.7*	0.583	39.2
O=C(O)c1cc(NC(=O)c2cccc(F)c2)cc(NC(=O)c2cccc(F)c2)c1	.	.	9.9	0.901	14.5	0.855	.
SMILES	bIAP act	bIAP inh	mIAP inh	mIAP activ	hIAP inh	hIAP act	hIAP act conf
CC(C)Cc1nc2ccccc2[nH]1	.	.	0.3	0.997	-41.2	1.41	.
COc1cccc(/C=N/NC(=O)c2cc(-c3ccccn3)nc3ccccc23)c1O	.	.	0.4	0.996	-112.7	2.13*	-0.9
CCC(OC(=O)C1=Cc2ccccc2OC1)C(=O)NC1CCCC1 (configuration not stated)	0.9	8.7	3.1	0.969	66.1*	0.339	-52.5*
CC(=O)N1CCOc2ccc(S(=O)(=O)N3CCCC(C)C3)cc21 (configuration not stated)	.	.	-8.4	1.08	43.2*	0.568	54.0
O=C(C1CCN(C2CC(=O)N(c3cccc(Cl)c3)C2=O)CC1)N1CCCC1 (configuration not stated)	1	-3.8	-9.5	1.09	-193.8	2.94*	-27.0
COCc1c(C(=O)Nc2cccc(S(=O)(=O)N3CCCCC3)c2)oc2ccccc12	.	.	14.5	0.855	-21.7	1.22	.
CNC(=O)c1cc(Oc2ccc(NC(=O)Nc3ccc(Cl)c(C(F)(F)F)c3)cc2)ccn1	.	.	-36.4	1.36	-24.8	1.25	.
c1ccc(-c2cccc(-c3ccccn3)n2)nc1	1.2	-16.0	-8.2	1.08	-105.2	2.05*	-113.0*
C/C(=N/NC(=O)c1ccc(Cn2cccn2)o1)c1cccc(NC(=O)c2ccncc2)c1	.	.	-4.9	1.05	46.0*	0.54	-100.7*
Cc1ccc(NC(=O)c2cc(-c3cc(Cl)ccc3O)n[nH]2)cc1C	.	.	-2.7	1.03	-93.6	1.94	.
Cc1ccc(-c2[nH]ncc2C(=O)c2cccc(F)c2)c(O)c1	.	.	4.2	0.958	-104.8	2.05*	5.6
CCOc1cc(/C=C2/C(=O)NN(c3cccc(Cl)c3)C2=O)ccc1O	.	.	16.5	0.835	32.9	0.671	.
Cc1ccc(NC(=O)CCNS(=O)(=O)c2ccc3[nH]c(=O)oc3c2)cc1C	.	.	9.6	0.904	-22.9	1.23	.
N#C/C(=N\Nc1ccc([N+](=O)[O-])cc1)C(N)=S	.	.	34.2	0.658	35.2*	0.648	-9.3
O=S(=O)(c1ccc2ccccc2c1)n1cccn1	.	.	-3.3	1.03	41.4*	0.586	-3.4
CC(C)CC(=O)NC(=S)Nc1ccccc1C(=O)Nc1ccccc1	1.1	-10.0	31.8	0.682	-170.2	2.7*	21.2
Cc1cc(OCc2cc(C(=O)NC3CCC3)no2)cc(C)c1Cl	.	.	2.1	0.979	38.8*	0.612	-3.4
CN(C)S(=O)(=O)c1cccc(NC(=O)CO/N=C(\N)c2ccccc2)c1	.	.	1.6	0.984	9.8	0.902	.

High-throughput results (PubChem BioAssay)
